# Experimental data from ChEMBL document CHEMBL4715780, “Biological evaluation of tetracationic compounds based on two 1,4-diazabicyclo[2.2.2]octane moieties connected by different linkers” (Bioorg Med Chem, 2016).
# Tests used:
# Staphylococcus aureus [1] = assay: Antibacterial activity against methicillin-resistant Staphylococcus aureus CEMTC 1850 assessed as bacterial growth inhibition by CLSI protocol based serial microdilution method; format: functional
# Pseudomonas aeruginosa [2] = assay: Antibacterial activity against Pseudomonas aeruginosa ATCC 9027 assessed as bacterial growth inhibition by CLSI protocol based serial microdilution method; format: functional
# Staphylococcus aureus [3] = assay: Antibacterial activity against […] Staphylococcus aureus ATCC 25923 assessed as concentration required to inhibit visible growth by CLSI protocol based serial microdilution method; format: functional
# Staphylococcus aureus [4] = assay: Antibacterial activity against methicillin-resistant Staphylococcus aureus CEMTC 1733 assessed as concentration required to inhibit visible growth by CLSI protocol based serial microdilution method; format: functional
# Citrobacter freundii [5] = assay: Antibacterial activity against Citrobacter freundii ATCC 8090 assessed as bacterial growth inhibition by CLSI protocol based serial microdilution method; format: functional
# Citrobacter freundii [6] = assay: Antibacterial activity against Citrobacter freundii ATCC 8090 assessed as concentration required to inhibit visible growth by CLSI protocol based serial microdilution method; format: functional
# Pseudomonas aeruginosa [7] = assay: Antibacterial activity against Pseudomonas aeruginosa ATCC 9027 assessed as concentration required to inhibit visible growth by CLSI protocol based serial microdilution method; format: functional
# Escherichia coli [8] = assay: Antibacterial activity against Escherichia coli ATCC 25922 assessed as bacterial growth inhibition by CLSI protocol based serial microdilution method; format: functional
# Staphylococcus aureus [9] = assay: Antibacterial activity against methicillin-resistant Staphylococcus aureus CEMTC 1732 assessed as bacterial growth inhibition by CLSI protocol based serial microdilution method; format: functional
# Salmonella typhimurium [10] = assay: Antibacterial activity against Salmonella enterica ATCC 14028 assessed as bacterial growth inhibition by CLSI protocol based serial microdilution method; format: functional
# Staphylococcus aureus [11] = assay: Antibacterial activity against methicillin-resistant Staphylococcus aureus CEMTC 707 assessed as concentration required to inhibit visible growth by CLSI protocol based serial microdilution method; format: functional
# Proteus vulgaris [12] = assay: Antibacterial activity against Proteus vulgaris ATCC 6380 assessed as concentration required to inhibit visible growth by CLSI protocol based serial microdilution method; format: functional
# Staphylococcus aureus [13] = assay: Antibacterial activity against methicillin-resistant Staphylococcus aureus CEMTC 1732 assessed as concentration required to inhibit visible growth by CLSI protocol based serial microdilution method; format: functional
# Enterococcus faecalis [14] = assay: Antibacterial activity against Enterococcus faecalis ATCC 51299 assessed as bacterial growth inhibition by CLSI protocol based serial microdilution method; format: functional
# Staphylococcus aureus [15] = assay: Antibacterial activity against methicillin-resistant Staphylococcus aureus CEMTC 1850 assessed as concentration required to inhibit visible growth by CLSI protocol based serial microdilution method; format: functional
# Staphylococcus aureus [16] = assay: Antibacterial activity against methicillin-resistant Staphylococcus aureus CEMTC 707 assessed as bacterial growth inhibition by CLSI protocol based serial microdilution method; format: functional
# Staphylococcus aureus [17] = assay: Antibacterial activity against methicillin-resistant Staphylococcus aureus CEMTC 1695 assessed as concentration required to inhibit visible growth by CLSI protocol based serial microdilution method; format: functional
# Staphylococcus aureus [18] = assay: Antibacterial activity against methicillin-resistant Staphylococcus aureus CEMTC 675 assessed as bacterial growth inhibition by CLSI protocol based serial microdilution method; format: functional
# Salmonella typhimurium [19] = assay: Antibacterial activity against Salmonella enterica ATCC 14028 assessed as concentration required to inhibit visible growth by CLSI protocol based serial microdilution method; format: functional
# Staphylococcus aureus [20] = assay: Antibacterial activity against methicillin-resistant Staphylococcus aureus CEMTC 1695 assessed as bacterial growth inhibition by CLSI protocol based serial microdilution method; format: functional
# Staphylococcus aureus [21] = assay: Antibacterial activity against methicillin-resistant Staphylococcus aureus CEMTC 1733 assessed as bacterial growth inhibition by CLSI protocol based serial microdilution method; format: functional
# Proteus vulgaris [22] = assay: Antibacterial activity against Proteus vulgaris ATCC 6380 assessed as bacterial growth inhibition by CLSI protocol based serial microdilution method; format: functional
# Staphylococcus aureus [23] = assay: Antibacterial activity against methicillin-resistant Staphylococcus aureus CEMTC 675 assessed as concentration required to inhibit visible growth by CLSI protocol based serial microdilution method; format: functional
# Enterococcus faecalis [24] = assay: Antibacterial activity against Enterococcus faecalis ATCC 51299 assessed as concentration required to inhibit visible growth by CLSI protocol based serial microdilution method; format: functional
# Escherichia coli [25] = assay: Antibacterial activity against Escherichia coli ATCC 25922 assessed as concentration required to inhibit visible growth by CLSI protocol based serial microdilution method; format: functional
# Staphylococcus aureus [26] = assay: Antibacterial activity against […] Staphylococcus aureus ATCC 25923 assessed as bacterial growth inhibition by CLSI protocol based serial microdilution method; format: functional
# [27] = Selectivity index, ratio of CC50 for HEK293T cells assessed as reduction in cell viability measured after 24 hrs by MTT assay to MIC for Enterococcus faecalis ATCC 51299 assessed as bacterial growth inhibition by CLSI protocol based serial microdilution method; format: toxicity; details: human, read-out: Selectivity Index
# [28] = Selectivity index, ratio of CC50 for HEK293T cells assessed as reduction in cell viability measured after 24 hrs by MTT assay to MIC for Candida albicans CEMTC 34 assessed as bacterial growth inhibition by CLSI protocol based serial microdilution method; format: toxicity; details: human, read-out: Selectivity Index
# In short: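 SI = CC₅₀ (HEK293T) / MIC. HEK293T cells were seeded at 20,000/well overnight, then exposed to 10–250 µg/mL in IMDM with 10% FBS for 24 h. MTT was added for 4 h, solubilised with SDS-HCl, and read at 570 nm; duplicates, ≥2 independent runs. MIC came from two-fold dilutions in Sabouraud dextrose broth at ~5 × 10⁵ CFU/mL, 37 °C with shaking, read at 595 nm, in duplicate.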
# [29] = Selectivity index, ratio of CC50 for HEK293T cells assessed as reduction in cell viability measured after 24 hrs by MTT assay to MIC for Citrobacter freundii ATCC 8090 assessed as bacterial growth inhibition by CLSI protocol based serial microdilution method; format: toxicity; details: human, read-out: Selectivity Index
# [30] = Selectivity index, ratio of CC50 for MDCK cells to EC50 for Influenza A virus (A/Puerto Rico/8/34 (H1N1)) infected in MDCK cells; format: toxicity, cell-based; details: dog, read-out: Ratio CC50/EC50
# In short: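 Ratio of CC₅₀ to EC₅₀, both in MDCK cells, with cytotoxicity run in parallel with the antiviral assay. EC₅₀ is the concentration halving virus production (0.3 log₁₀ EID₅₀ titre drop). It was obtained after 1 h compound pre-incubation, infection, 48 h at 37 °C, and hemagglutination read-out with 1% chicken erythrocytes.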
# Candida albicans [31] = assay: Antifungal activity against Candida albicans CEMTC 34 assessed as concentration required to inhibit visible growth by CLSI protocol based serial microdilution method; format: functional
# In short: (§1)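 Candida albicans grown in Sabouraud dextrose broth with two-fold serial compound dilutions from water stocks; final inoculum about 5 × 10⁵ CFU/mL. Incubated at 37 °C with orbital shaking (580 rpm). MIC is the lowest concentration preventing growth, by absorbance at 595 nm. MFC is the lowest concentration with no visible growth. Duplicates in two separate experiments.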
# [32] = Cytotoxicity against human MCF7 cells assessed as reduction in cell viability measured after 24 hrs by MTT assay; format: cell-based
# In short: (§2)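 HEK293T or MCF-7 cells in IMDM with 10% FBS, seeded at 20,000 per well and grown overnight. Compounds at […] in fresh medium for 24 h at 37 °C, 5% CO₂. MTT then added for 4 h, precipitate dissolved overnight in SDS-HCl, absorbance read at 570 nm. Viability expressed relative to untreated cells, giving CC₅₀. Duplicate wells, at least two independent repeats.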
# [33] = Selectivity index, ratio of CC50 for HEK293T cells assessed as reduction in cell viability measured after 24 hrs by MTT assay to MIC for Salmonella enterica ATCC 14028 assessed as bacterial growth inhibition by CLSI protocol based serial microdilution method; format: toxicity; details: human, read-out: Selectivity Index
# Candida albicans [34] = assay: Antifungal activity against Candida albicans CEMTC 34 assessed as fungal growth inhibition by CLSI protocol based serial microdilution method; format: functional; in short: as §1
# [35] = Cytotoxicity against HEK293T cells assessed as reduction in cell viability measured after 24 hrs by MTT assay; format: cell-based, HEK-293T; details: human; in short: as §2
# [36] = Selectivity index, ratio of CC50 for HEK293T cells assessed as reduction in cell viability measured after 24 hrs by MTT assay to MIC for Escherichia coli ATCC 25922 assessed as bacterial growth inhibition by CLSI protocol based serial microdilution method; format: toxicity; details: human, read-out: Selectivity Index
# [37] = Selectivity index, ratio of CC50 for HEK293T cells assessed as reduction in cell viability measured after 24 hrs by MTT assay to MIC for Pseudomonas aeruginosa ATCC 9027 assessed as bacterial growth inhibition by CLSI protocol based serial microdilution method; format: toxicity; details: human, read-out: Selectivity Index
# [38] = Selectivity index, ratio of CC50 for HEK293T cells assessed as reduction in cell viability measured after 24 hrs by MTT assay to MIC for Staphylococcus aureus ATCC 25923 assessed as bacterial growth inhibition by CLSI protocol based serial microdilution method; format: toxicity; details: human, read-out: Selectivity Index
# Influenza A virus = assay: Antiviral activity against Influenza A virus (A/Puerto Rico/8/34 (H1N1) infected in MDCK cells assessed as decrease in viral titer preincubated for 1 hr followed by viral infection and cultivated for 48 hrs followed by supernatant transferred to chicken erythrocyte for 1 hr followed by measuring ability to cause positive hemagglutination; format: functional, organism-based; details: A/Puerto Rico/8/1934(H1N1)
# In short: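 MDCK monolayers in MEM were pre-incubated with compound for 1 h at 37 °C, then infected with 10-fold virus dilutions (10⁻¹–10⁻⁶) and held 48 h at 37 °C, 5% CO₂. Supernatant was mixed with an equal volume of 1% chicken erythrocytes, 60 min at room temperature. Titre was taken from the highest dilution giving full agglutination (log₁₀ EID₅₀). Triplicate per concentration.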
# [39] = Cytotoxicity against MDCK cells assessed as cell death incubated for 48 hrs by MTT assay; format: cell-based, Canis lupus familiaris; details: dog
# [40] = Selectivity index, ratio of CC50 for HEK293T cells assessed as reduction in cell viability measured after 24 hrs by MTT assay to MIC for Proteus vulgaris ATCC 6380 assessed as bacterial growth inhibition by CLSI protocol based serial microdilution method; format: toxicity; details: human, read-out: Selectivity Index
# [41] = Salmonella enterica subsp. enterica serovar Typhimurium
Compound,MIC (Pseudomonas aeruginosa [2]) [µg/mL],MBC (Staphylococcus aureus [3]) [µg/mL],MIC (Citrobacter freundii [5]) [µg/mL],MBC (Citrobacter freundii [6]) [µg/mL],MBC (Pseudomonas aeruginosa [7]) [µg/mL],MIC (Escherichia coli [8]) [µg/mL],MBC (Proteus vulgaris [12]) [µg/mL],MIC (Enterococcus faecalis [14]) [µg/mL],MIC (Proteus vulgaris [22]) [µg/mL],MBC (Enterococcus faecalis [24]) [µg/mL],MBC (Escherichia coli [25]) [µg/mL],MIC (Staphylococcus aureus [26]) [µg/mL],selectivity ratio at 24 h [27],selectivity ratio at 24 h [28],selectivity ratio at 24 h [29],selectivity ratio [30],MFC (Candida albicans [31]) [µg/mL],CC50 at 24 h [32] [µg/mL],selectivity ratio at 24 h [33],MIC (Candida albicans [34]) [µg/mL],further results
GENTAMICIN,> 400,100,0.4,0.8,> 400,50,1.6,50,0.8,100,100,50,,,,,,,,,MIC (Staphylococcus aureus [1]): 10 µg/mL; MBC (Staphylococcus aureus [4]): 1 µg/mL; MIC (Staphylococcus aureus [9]): > 100 µg/mL; MIC (Salmonella typhimurium [10]; [41]): 0.8 µg/mL; MBC (Staphylococcus aureus [11]): 1 µg/mL; MBC (Staphylococcus aureus [13]): > 100 µg/mL; MBC (Staphylococcus aureus [15]): > 100 µg/mL; MIC (Staphylococcus aureus [16]): 1 µg/mL; MBC (Staphylococcus aureus [17]): > 100 µg/mL; MIC (Staphylococcus aureus [18]): > 100 µg/mL; MBC (Salmonella typhimurium [19]; [41]): 1.6 µg/mL; MIC (Staphylococcus aureus [20]): > 100 µg/mL; MIC (Staphylococcus aureus [21]): 1 µg/mL; MBC (Staphylococcus aureus [23]): > 100 µg/mL
CCCCCCCCCCCC[N+]12CC[N+](Cc3ccc(C[N+]45CC[N+](CCCCCCCCCCCC)(CC4)CC5)cc3)(CC1)CC2,6.3,1.2,1.6,3.1,12.5,1.6,25,1.6,12.5,1.6,3.1,0.6,10,1,10,3,12.5,16,10,12.5,MIC (Salmonella typhimurium [10]): 1.6 µg/mL; CC50 at 24 h [35]: 16 µg/mL; selectivity ratio at 24 h [36]: 10; selectivity ratio at 24 h [37]: 3; selectivity ratio at 24 h [38]: 27; MBC (Salmonella typhimurium [19]): 3.1 µg/mL; EC50 (Influenza A virus): 1 µg/mL; CC50 at 48 h [39]: 2.9 µg/mL; selectivity ratio at 24 h [40]: 1
CCCCCCCCCCCC[N+]12CC[N+](C/C=C/C[N+]34CC[N+](CCCCCCCCCCCC)(CC3)CC4)(CC1)CC2,1.6,1.6,1.6,3.1,3.1,3.1,> 100,1.6,100,1.6,3.1,1.2,6,< 1,6,3,12.5,8,6,12.5,MIC (Salmonella typhimurium [10]): 16 µg/mL; CC50 at 24 h [35]: 10 µg/mL; selectivity ratio at 24 h [36]: 3; selectivity ratio at 24 h [37]: 6; selectivity ratio at 24 h [38]: 8; MBC (Salmonella typhimurium [19]): 3.1 µg/mL; EC50 (Influenza A virus): 2.6 µg/mL; CC50 at 48 h [39]: 6.8 µg/mL; selectivity ratio at 24 h [40]: < 1
